# NALP1 yeast inh: blocks the NALP1 inflammasome reconstituted in yeast; AID 2071; S. cerevisiae NALP1/ASC/caspase-1 growth, X-gal OD620, 72 h; inhibition, % at 10 µM; 0.61% of 280,000 active; in the data active = inhibition mostly above about 24%, no sharp cut-off; inactive = mostly below about 32%
# Pemphigus Ab inh: human desmoglein-3 autoantibody binding inhibition; DSG3-coupled beads, scFv-anti-DSG3-GFP binding, flow cytometry; hits give low values; binding (percent of control), % at 10 µM; 0.48% of 310,000 active; AID 588358;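 active = binding more than 3 SD below its plate's average and above zero; inconclusive = below that plate limit but binding exactly zero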;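 note: hits lower antibody fragment binding to DSG3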
# Target sequence (P32926 whole entry, looked up, the tested form may be a part): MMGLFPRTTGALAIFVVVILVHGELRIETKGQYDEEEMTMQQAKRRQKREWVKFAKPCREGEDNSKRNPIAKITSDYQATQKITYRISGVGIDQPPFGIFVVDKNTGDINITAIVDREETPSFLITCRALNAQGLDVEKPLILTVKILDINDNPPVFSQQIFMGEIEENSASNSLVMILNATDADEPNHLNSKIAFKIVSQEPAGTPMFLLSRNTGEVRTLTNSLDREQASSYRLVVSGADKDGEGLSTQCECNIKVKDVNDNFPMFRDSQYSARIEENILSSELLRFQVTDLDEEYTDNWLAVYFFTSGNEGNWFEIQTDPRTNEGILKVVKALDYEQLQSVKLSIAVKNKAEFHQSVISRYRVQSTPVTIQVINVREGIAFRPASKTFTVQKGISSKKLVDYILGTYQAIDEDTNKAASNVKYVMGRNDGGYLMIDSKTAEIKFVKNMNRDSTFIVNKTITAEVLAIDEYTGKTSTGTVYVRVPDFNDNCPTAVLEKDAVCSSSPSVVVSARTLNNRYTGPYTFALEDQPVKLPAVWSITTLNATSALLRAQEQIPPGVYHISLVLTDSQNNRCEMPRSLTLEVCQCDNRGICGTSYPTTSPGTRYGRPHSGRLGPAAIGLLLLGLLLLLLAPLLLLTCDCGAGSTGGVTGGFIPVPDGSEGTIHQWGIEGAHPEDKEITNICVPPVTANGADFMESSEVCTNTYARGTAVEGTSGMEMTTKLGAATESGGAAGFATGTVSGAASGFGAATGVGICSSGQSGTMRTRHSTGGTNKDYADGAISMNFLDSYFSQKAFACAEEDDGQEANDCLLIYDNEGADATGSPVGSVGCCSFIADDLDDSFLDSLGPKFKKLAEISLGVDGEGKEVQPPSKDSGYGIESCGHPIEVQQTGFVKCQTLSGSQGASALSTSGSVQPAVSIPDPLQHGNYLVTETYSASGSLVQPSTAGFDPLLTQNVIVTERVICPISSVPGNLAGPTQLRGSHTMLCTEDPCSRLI
# ALR inh: inhibitors of human sulfhydryl oxidase ALR; purified ALR, DTT oxidation, H2O2 HRP-luminol luminescence; 3.8% of 290,000 active; inhibition, % (no concentration beside the values);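 active = mean replicate inhibition above about 79%, with every replicate also reaching it, limit read from the data; inconclusive = only one of the two criteria met; inactive = mean below limit and not every replicate reaching it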
# PolyA inhibitor: yeast polyadenylation inhibition; activity score, % at 12 µM; S. cerevisiae SKY197-pL101 polyadenylation reporter, beta-gal luminescence; efflux-impaired pdr1/pdr3 knockout yeast; score 100 = 6 SD above DMSO; 0.02% of 300,000 active;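 active = lowest replicate activity score at least 50, where 100 means six control SD above control mean; inconclusive = lowest score under 50 but half or more replicates reach 50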;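 note: yeast exposed to compound for 9 h at 30 °C; higher score means more reporter readthrough which indicates perturbed polyadenylation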
# Arrestin-AP2 inh: human beta-arrestin and AP2 interaction inhibition; inhibition, % at 10 µM; 0.31% of 340,000 active; FITC-arrestin peptide / GST-AP2 beads, flow cytometry; AP2 beta2 appendage carries R879A mutation;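 active = inhibition above a set limit, near 3 SD of compounds lacking own fluorescence, cut at about 54% in these data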;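 note: plate controls were DMSO wells for no effect and 5 µM unlabelled arrestin peptide for full effect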
#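 Material – AP2 appendage R879A on GSH beads · Buffer or medium – PBS with 0.05% Tween 20 and 0.1% BSA · Probe or stimulus – fluorescein-tagged arrestin peptide at 50 nM final · Incubation – compound with beads 12 min RT, then probe 1 h RT · Detection – high-throughput flow cytometry of beads, ex 488, em 535 nm · Evaluation – percent response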
# NALP3 yeast inh: NALP3 inhibition in yeast. Yeast reconstituted NLRP3/ASC/caspase-1, beta-gal luminescence, 24 h. inhibition, % at 10 µM. 0.39% of 330,000 active;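 active = inhibition of 50% or more; inactive = inhibition below 50%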;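 note: plate controls were induced DMSO wells for no effect and uninduced yeast grown without galactose for full effect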
# Starred values were filed as active, the others as inactive; ? = inconclusive; . = not tested or not shown. An excerpt weighted towards active compounds, which were near 4.6% of everything screened.
SMILES,NALP1 yeast inh,Pemphigus Ab inh,ALR inh,PolyA inhibitor,Arrestin-AP2 inh,NALP3 yeast inh
O=C(NC1CCCC1)C(c1ccccn1)N(C(=O)c1csnn1)c1ccc(F)cc1 (configuration not stated),4,93,-6,-2,-4,18
CC(C)c1ccc(NC(=O)CSc2nc(=O)n(CCN3CCOCC3)c3c2CCC3)cc1,.,91,99*,-1,5,13
COc1ccc(C(=O)N/C(=C/c2cccs2)c2nc3ccccc3[nH]2)cc1OC,25,92,-10,25,7,4
COc1cc2ccccc2cc1C(=O)OCc1nc2ccsc2c(=O)[nH]1,.,.,-5,.,30,5
Cc1cc(C(=O)N/N=C/c2ccc(N(C)C)o2)cs1,31*,107,-22,11,5,6
O=C1CSC(c2cccnc2)N1c1cccc(Cl)c1 (configuration not stated),8,100,99*,-7,-6,18
COc1cc(OC)cc(OC(=O)C2CCN(C(=O)c3ccc(F)cc3)CC2)c1,.,103,9,2,-11,13
COc1ccc(C)cc1NC(=O)COC(=O)Cc1c[nH]c2ccccc12,.,103,.,.,.,.
CCOc1ccc(C(=O)CC(NCc2cccs2)C(=O)O)cc1 (configuration not stated),3,147,97*,-9,5,.
COc1ccc(NC(=O)C2CCN(C(=O)c3cccs3)CC2)cc1,17,94,-7,-7,-2,8
CCN(CC)c1ccc2c(O)cc(=O)oc2c1,0,107,45,-3,1,3
CCOC(=O)c1c(S(=O)(=O)NCC(=O)Nc2cccc(C)c2)c(C)n(C)c1C,-4,.,-4,4,-6,5
COc1cc(C=NNC(=O)c2ccccc2NS(=O)(=O)c2cccs2)cc(OC)c1O,.,.,99*,.,-10,-7
O=C(O)c1cccc(N/N=C(\N=Nc2ccccc2)c2ccccc2)c1,.,.,98*,-9,5,26
Cc1ccc(CNc2ccc3c(c2)ncn3C(C)(C)C)cc1,5,100,89*,4,5,13
COc1ccc(NC2CS(=O)(=O)CC2NCc2ccco2)cc1 (configuration not stated),3,101,99*,5,8,7
CCCC(=O)N1N=C(c2ccccc2)CC1c1cn(C)c2ccccc12 (configuration not stated),34,82,-7,-3,1,-10
Cc1ccc(-c2csc(N=C(N)N)n2)cc1,18,103,99*,-13,-21,2
Cn1c(-c2c(N)n(CCCc3ccccc3)c3nc4ccccc4nc23)nc2ccccc21,41*,96,.,7,14,.
CCOC(=O)Nc1sc2c(c1C(N)=O)CCC(C)C2 (configuration not stated),-2,84,-9,-10,4,8
O=C(NCCc1ccccc1)C1CCN(S(=O)(=O)N2CCC3(CC2)OCCO3)CC1,33,84,-17,3,5,1
O=S(=O)(Nc1nc2c(s1)CCCC2)c1ccc2ccccc2c1,3,109,48,6,6,-8
COc1ccc(C#Cc2cnc3c(c2)C(=O)N([C@H](C)CO)C[C@@H](C)[C@H](CN(C)C(=O)CN(C)C)O3)cc1,.,106,.,.,.,.
O=C(c1ccc(N2CCOCC2)cc1[N+](=O)[O-])N1CCOCC1,34*,96,-16,27,-18,15
O=C(C=Cc1ccccc1)c1cc(Br)ccc1O,.,91,.,.,-1,.
SMILES,NALP1 yeast inh,Pemphigus Ab inh,ALR inh,PolyA inhibitor,Arrestin-AP2 inh,NALP3 yeast inh
COc1cc2[nH]c(=O)c(C(=O)NCc3ccc(C)cc3)c(O)c2cc1OC,.,99,.,.,.,.
Cc1ccc2oc(C(=O)Nc3ccc(S(=O)(=O)Nc4onc(C)c4C)cc3)c(C)c2c1,24,113,98*,4,-8,8
Cc1cc(N/N=C/c2ccccc2O)c2ccccc2n1,23,100,99*,-1,4,26
COc1ccc(-n2c(SCC(=O)Nc3nccs3)nc3sc4c(c3c2=O)CCN(C)C4)cc1,-1,97,99*,7,11,6
COc1ccc(N2C(=O)c3ccc(C(=O)Nc4ccc(NC(C)=O)cc4)cc3C2=O)cc1,32,107,0,-5,3,15
Cc1ccc(NC(N)=S)cc1C,1,105,-10,9,12,18
CCN(CC)S(=O)(=O)c1cccc(NC(=O)CSc2nnc(N)s2)c1,8,94,99*,18,33,-2
CCOC(=O)c1c(OCC)[nH]c2ccc(O)cc12,9,106,87*,4,9,-1
COc1ccc(CNC(=O)C2CCCN(Cc3nc(-c4cccc(C)c4)oc3C)C2)cc1 (configuration not stated),28*,88,-7,24,-6,16
O=S(=O)(NNc1ccc(F)cc1F)c1cccc(Cl)c1,2,.,98*,11,19,15
Cc1cccc(NC(=O)CSc2nnc3ccc(-c4cccnc4)nn23)c1,.,96,.,.,.,.
Cc1snc(S(=O)(=O)/C(C#N)=N/Nc2cccc(C(F)(F)F)c2)c1C#N,1,74*,.,4,2,11
CCOC(=O)/C=C/C(=O)OCC(=O)Nc1ccc(Cl)cc1Cl,28*,99,96*,-3,-28,-6
COc1cc(C(=O)NCCC(=O)NCc2cccs2)cc(OC)c1OC,.,106,.,.,.,.
C=CCC1(CC=C)CCCN1C(=O)Cn1nnnc1CN(C)C(C)C,6,113,0,?,30,1
C=CCn1c(-c2cc(OC)cc(OC)c2)n[nH]c1=S,-29,103,96*,-29,16,8
Cc1ccc(C(=O)NC(=O)CSc2nncn2C)cc1,8,109,1,-20,-14,4
COC(=O)c1ccc(NC(=O)CCS(=O)(=O)c2ccc(Br)cc2)cc1,-7,100,-5,-10,9,-4
S=C(NCC1CCCO1)Nc1ccc(Nc2ccccc2)cc1 (configuration not stated),5,97,99*,11,6,14
Cc1cc(=O)oc2cc(OCCc3ccccc3)ccc12,6,95,-32,13,21,31
O=C(Nc1ccccc1)c1nnsc1S(=O)c1ccc(Cl)cc1 (configuration not stated),-1,.,98*,-44,-2,41
CN1C(=O)/C(=C\C=C2/CCCN2C)N(C)C1=S,12,109,59,-1,-49,20
O=C(CSc1nc2ccccc2c(=O)n1CCCN1CCOCC1)NC12CC3CC(CC(C3)C1)C2,34*,105,.,1,-14,10
COc1ccccc1/C=C1\SC(=S)N(NS(=O)(=O)c2ccccc2)C1=O,1,103,0,-24,30,-16
CCc1ccc([C@@H]2CC=C(C(=O)O)[C@H](c3cccc(Cl)c3)N2S(=O)(=O)c2ccc(C)cc2)cc1,.,101,6,.,0,8

# Bioassay records as filed in PubChem BioAssay.
